Data published in ChEMBL document CHEMBL2176954, “General synthesis of β-alanine-containing spider polyamine toxins and discovery of nephila polyamine toxins 1 and 8 as highly potent inhibitors of ionotropic glutamate receptors” (J Med Chem, 2012).

Columns and labels:
Assay type in all cases: functional, cell-based, Oocyte
Glutamate receptor 1 = Glutamate receptor 1 (Rattus norvegicus, UniProt P19490); experiment: Antagonist activity at rat GluA1 receptor expressed in Xenopus oocytes at membrane potential -60 mV by two-electrode voltage-clamp electrophysiology assay
Sequence of Glutamate receptor 1 (P19490 whole entry): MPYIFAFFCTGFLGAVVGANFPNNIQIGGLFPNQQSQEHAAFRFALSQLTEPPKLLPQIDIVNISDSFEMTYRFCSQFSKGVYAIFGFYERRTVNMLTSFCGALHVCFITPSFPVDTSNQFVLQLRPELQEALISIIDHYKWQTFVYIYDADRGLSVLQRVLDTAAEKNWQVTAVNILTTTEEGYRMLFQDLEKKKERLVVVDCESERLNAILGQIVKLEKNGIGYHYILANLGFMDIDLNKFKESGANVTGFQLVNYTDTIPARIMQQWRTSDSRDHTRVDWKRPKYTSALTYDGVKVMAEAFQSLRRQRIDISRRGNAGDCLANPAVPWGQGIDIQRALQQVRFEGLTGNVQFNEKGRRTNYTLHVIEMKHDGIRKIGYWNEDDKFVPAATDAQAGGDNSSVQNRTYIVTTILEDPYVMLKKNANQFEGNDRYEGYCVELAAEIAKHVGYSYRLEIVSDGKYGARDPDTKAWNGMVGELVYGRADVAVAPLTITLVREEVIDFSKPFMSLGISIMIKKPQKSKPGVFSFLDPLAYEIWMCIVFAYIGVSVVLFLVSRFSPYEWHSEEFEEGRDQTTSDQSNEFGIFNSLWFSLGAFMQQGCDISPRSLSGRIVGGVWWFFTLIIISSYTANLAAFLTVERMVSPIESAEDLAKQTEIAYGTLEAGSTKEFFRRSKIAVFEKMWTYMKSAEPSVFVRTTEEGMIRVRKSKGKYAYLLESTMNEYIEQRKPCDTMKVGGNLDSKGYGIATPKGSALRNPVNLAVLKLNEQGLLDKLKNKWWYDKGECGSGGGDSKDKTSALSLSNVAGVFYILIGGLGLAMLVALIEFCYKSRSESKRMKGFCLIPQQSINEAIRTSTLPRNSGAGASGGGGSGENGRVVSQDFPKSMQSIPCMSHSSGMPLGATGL
Summary of the method: (§1)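 Two-electrode voltage clamp at −60 mV on oocytes expressing the iGlu receptor subtype. Cells first received a maximally effective agonist concentration, then increasing toxin concentrations co-applied with agonist. IC50 values are means from 6 to 12 experiments, reported with 95% confidence intervals.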

[1] = target: Glutamate receptor ionotropic, NMDA 2A (Rattus norvegicus, UniProt P35439+Q00959); experiment: Antagonist activity at rat glutamate N1/2A receptor expressed in Xenopus oocytes at membrane potential -60 mV by two-electrode voltage-clamp electrophysiology assay; summary of the method: as §1
Sequence of Glutamate receptor ionotropic, NMDA 2A (Q00959 whole entry, one chain of several): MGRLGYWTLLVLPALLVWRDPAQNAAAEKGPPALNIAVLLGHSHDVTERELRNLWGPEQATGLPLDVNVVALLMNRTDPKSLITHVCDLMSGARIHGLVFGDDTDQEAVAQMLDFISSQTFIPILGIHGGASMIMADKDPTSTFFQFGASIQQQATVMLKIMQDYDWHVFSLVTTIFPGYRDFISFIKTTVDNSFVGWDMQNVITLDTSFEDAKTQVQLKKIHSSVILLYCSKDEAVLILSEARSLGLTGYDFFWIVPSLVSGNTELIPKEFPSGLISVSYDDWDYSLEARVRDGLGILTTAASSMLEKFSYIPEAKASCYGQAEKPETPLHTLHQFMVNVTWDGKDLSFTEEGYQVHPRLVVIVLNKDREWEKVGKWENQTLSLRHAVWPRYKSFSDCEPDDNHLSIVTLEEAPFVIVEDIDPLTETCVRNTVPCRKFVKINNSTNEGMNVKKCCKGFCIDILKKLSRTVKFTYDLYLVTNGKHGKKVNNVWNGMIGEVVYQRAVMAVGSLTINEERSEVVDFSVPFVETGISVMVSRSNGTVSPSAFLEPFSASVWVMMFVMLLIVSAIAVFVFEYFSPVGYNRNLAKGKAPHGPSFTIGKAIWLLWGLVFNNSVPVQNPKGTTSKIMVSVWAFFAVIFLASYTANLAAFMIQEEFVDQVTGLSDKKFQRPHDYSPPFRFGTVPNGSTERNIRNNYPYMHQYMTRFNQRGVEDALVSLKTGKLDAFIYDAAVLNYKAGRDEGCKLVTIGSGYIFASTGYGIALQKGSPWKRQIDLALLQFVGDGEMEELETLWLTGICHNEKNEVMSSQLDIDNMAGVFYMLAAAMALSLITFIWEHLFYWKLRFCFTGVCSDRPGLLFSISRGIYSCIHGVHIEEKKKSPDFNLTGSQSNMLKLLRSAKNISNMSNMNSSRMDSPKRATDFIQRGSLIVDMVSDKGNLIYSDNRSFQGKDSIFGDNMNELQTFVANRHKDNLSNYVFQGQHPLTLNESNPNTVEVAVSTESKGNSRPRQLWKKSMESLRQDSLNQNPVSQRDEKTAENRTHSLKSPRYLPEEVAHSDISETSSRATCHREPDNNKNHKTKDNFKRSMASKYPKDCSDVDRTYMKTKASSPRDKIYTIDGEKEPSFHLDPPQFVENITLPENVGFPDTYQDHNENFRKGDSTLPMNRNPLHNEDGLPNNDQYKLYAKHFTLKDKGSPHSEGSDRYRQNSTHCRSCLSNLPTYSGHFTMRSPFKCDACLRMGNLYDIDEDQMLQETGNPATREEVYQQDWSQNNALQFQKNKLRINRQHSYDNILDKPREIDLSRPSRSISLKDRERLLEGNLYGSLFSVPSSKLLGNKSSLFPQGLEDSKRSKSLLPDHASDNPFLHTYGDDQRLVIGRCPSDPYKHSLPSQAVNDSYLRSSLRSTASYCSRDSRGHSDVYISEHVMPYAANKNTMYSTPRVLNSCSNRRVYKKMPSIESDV

[2] = target: T1, Glutamate receptor ionotropic, kainate 1 (Rattus norvegicus, UniProt P22756); experiment: Antagonist activity at rat GluK1 receptor expressed in Xenopus oocytes at membrane potential -60 mV by two-electrode voltage-clamp electrophysiology assay; summary of the method: as §1
T1 sequence (P22756 whole entry): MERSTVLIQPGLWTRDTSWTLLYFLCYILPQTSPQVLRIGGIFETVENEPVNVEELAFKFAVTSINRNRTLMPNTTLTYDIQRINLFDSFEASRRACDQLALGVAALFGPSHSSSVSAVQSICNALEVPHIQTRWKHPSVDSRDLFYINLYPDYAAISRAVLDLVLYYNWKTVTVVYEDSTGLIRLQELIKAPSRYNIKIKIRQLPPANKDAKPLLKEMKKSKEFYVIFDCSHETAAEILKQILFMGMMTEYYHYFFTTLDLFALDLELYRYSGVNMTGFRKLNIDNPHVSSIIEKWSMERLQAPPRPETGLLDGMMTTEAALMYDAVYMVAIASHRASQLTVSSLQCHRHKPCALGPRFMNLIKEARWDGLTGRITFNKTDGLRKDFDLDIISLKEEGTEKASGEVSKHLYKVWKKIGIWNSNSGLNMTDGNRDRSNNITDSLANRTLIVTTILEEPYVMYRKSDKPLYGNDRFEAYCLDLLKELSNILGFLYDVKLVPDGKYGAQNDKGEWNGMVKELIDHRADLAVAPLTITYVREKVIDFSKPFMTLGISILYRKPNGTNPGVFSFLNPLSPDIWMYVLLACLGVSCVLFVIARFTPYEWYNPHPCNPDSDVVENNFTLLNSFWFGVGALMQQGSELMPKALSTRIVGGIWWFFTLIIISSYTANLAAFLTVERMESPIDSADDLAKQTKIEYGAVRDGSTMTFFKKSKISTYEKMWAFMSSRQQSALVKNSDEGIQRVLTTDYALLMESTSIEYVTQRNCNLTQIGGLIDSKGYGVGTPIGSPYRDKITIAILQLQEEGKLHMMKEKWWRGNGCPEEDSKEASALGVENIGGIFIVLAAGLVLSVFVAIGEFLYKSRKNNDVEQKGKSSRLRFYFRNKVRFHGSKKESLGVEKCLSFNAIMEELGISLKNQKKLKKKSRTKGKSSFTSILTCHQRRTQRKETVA

[3] = target: T1, Glutamate receptor ionotropic, kainate 1; experiment: Antagonist activity at rat GluK1 receptor expressed in Xenopus oocytes by two-electrode voltage-clamp at membrane potential -60 to -80 mV electrophysiology assay
Summary of the method: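 GluK1-expressing oocytes were clamped by two-electrode voltage clamp and given a maximally effective agonist concentration, then increasing toxin concentrations plus agonist. IC50 was determined at −60 mV and at −80 mV to assess voltage dependence of block. Values at −60 mV are means of 6 to 12 experiments.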

`N=C(N)NCCC[C@H](N)C(=O)NCCCNCCCNCCCCCNC(=O)[C@H](CC(N)=O)NC(=O)Cc1ccc(O)cc1O` gave an IC50 (Glutamate receptor 1) of 0.135 µM and an IC50 [1] of 0.177 µM.
For `C[C@H](NC(=O)CNC(=O)[C@@H](N)CCCNC(=N)N)C(=O)NCCCCNCCC(=O)NCCCCCNC(=O)[C@H](CC(N)=O)NC(=O)Cc1ccc(O)cc1O`, the IC50 [2] was 2.58 µM, the IC50 (Glutamate receptor 1) was 1.08 µM and the IC50 [1] was over 10 µM.
Work on `NCCCNCCCCNCCC(=O)NCCCCCNC(=O)[C@H](CC(N)=O)NC(=O)Cc1c[nH]c2ccccc12` yielded an IC50 [3] of 0.00028 µM, an IC50 [2] of 0.00082 µM and an IC50 (Glutamate receptor 1) of 0.027 µM. For the same compound, the IC50 [1] was 0.15 µM.
In the case of `NCCCNCCCCNCCC(=O)NCCCCCNC(=O)[C@H](CC(N)=O)NC(=O)Cc1c[nH]c2cccc(O)c12`, the IC50 [3] is reported as 0.00019 µM, the IC50 [2] is reported as 0.00033 µM and the IC50 (Glutamate receptor 1) is reported as 0.051 µM. For the same compound, the IC50 [1] was 1.39 µM.
In the case of `NCCCNCCCCNCCC(=O)NCCCCCNC(=O)[C@H](CC(N)=O)NC(=O)Cc1ccc(O)cc1O` [JORO SPIDER TOXIN 3], the IC50 [2] is reported as 0.019 µM, the IC50 (Glutamate receptor 1) is reported as 0.065 µM and the IC50 [1] is reported as 1.71 µM.
For `N=C(N)NCCC[C@H](N)C(=O)NCCCCNCCC(=O)NCCCCCNC(=O)[C@H](CC(N)=O)NC(=O)Cc1ccc(O)cc1O` [NEPHILA SPIDER TOXIN 3], the IC50 [2] was 0.164 µM, the IC50 (Glutamate receptor 1) was 0.137 µM and the IC50 [1] was 5.41 µM.
